Calls of active or inactive are those of the source. The calls are words filed in the database; no cut-off is given here.
Assays:
Mus musculus [1] = test: Antiobese activity in C57BLKS/J-db/db mouse assessed as decrease in plasma triglyceride level at 50 mg/kg/day, po […]; format: functional; set-up: scale not given: the % may be the effect or the level left
Outline: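 db/db mice were gavaged once daily in 0.5% microcrystalline cellulose/1.6% lactose vehicle for 6 weeks and killed after the final dose. Plasma triglycerides were measured with a colorimetric triglyceride assay kit.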

[2] = Cmax in 12 hrs fasting Sprague-Dawley rat at 10 mg/kg, po; format: ADME, organism-based; set-up: dose 10 mg/kg, route oral; conditions: in vivo
Outline: (§1)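 Male Sprague–Dawley rats were fasted 12 h and gavaged at 10 mg/kg. Blood was taken retro-orbitally into heparin tubes from pre-dose to 24 h. Plasma levels of parent and of berberine/dihydroberberine were measured by LC–MS/MS.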

Mus musculus [3] = test: Antiobese activity in high fat diet-fed C57BL/6J mouse assessed as decrease in plasma triglyceride level at 15 mg/kg/day, po for 6 weeks; format: functional; set-up: scale not given: the % may be the effect or the level left
Outline: (§2)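 DIO male C57BL/6J mice received daily oral dosing in cellulose/lactose vehicle for 6 weeks and were killed after the final dose. Plasma and liver triglycerides were measured by triglyceride assay kit, and fat depots were weighed.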

L6 [4] = test: Increase in glucose uptake in rat differentiated L6 myotubes at 10 uM in presence of 100 nM PI-3 kinase inhibitor wortmannin
L6 [5] = test: Increase in glucose uptake in rat differentiated L6 myotubes at 20 uM after 1 hr; format: functional
Outline: (§3)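 Fully differentiated L6 myotubes were serum-starved 2 h, then treated with compound for 15 min to 2 h (dose series at 1 h). Glucose uptake was measured relative to DMSO control. Mean of three independent experiments ± SE.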

[6] = Half life in 12 hrs fasting Sprague-Dawley rat at 10 mg/kg, po; format: ADME, organism-based; set-up: dose 10 mg/kg, route oral; conditions: in vivo; outline: as §1
Mus musculus [7] = test: Antidiabetic activity in high fat diet-fed C57BL/6J mouse assessed as alleviation of insulin resistance at 15 mg/kg/day, po for 4 weeks measured after 90 mins by insulin tolerance test; format: functional, organism-based
Outline: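 Male C57BL/6J mice were fed a 60 kcal% fat diet for 8 weeks, randomized, then gavaged daily in 0.5% microcrystalline cellulose/1.6% lactose vehicle. ITT was run at 4 weeks: 6 h fast, insulin 0.75 U/kg ip, blood glucose at 0, 15, 30, 60, 90 and 120 min. Mean ± SE, n = 5–8.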

L6 [8] = test: Increase in glucose uptake in rat differentiated L6 myotubes after 1 hr relative to untreated control; format: functional; outline: as §3
[9] = Oral bioavailability in 12 hrs fasting Sprague-Dawley rat at 10 mg/kg; format: ADME, organism-based; conditions: in vivo; outline: as §1
Mus musculus [10] = test: Toxicity in C57BLKS/J-db/db mouse assessed as change in food intake at 50 mg/kg/day, po for 6 weeks; format: organism-based; set-up: route oral; conditions: in vivo, 1008 h
Outline: (§4)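 db/db mice (half male, half female) were dosed by oral gavage daily for 6 weeks in 0.5% microcrystalline cellulose/1.6% lactose vehicle. Body weight and food intake were recorded daily. Mice were killed after the final dose, and liver and fat depots were weighed and expressed relative to body weight.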

Mus musculus [11] = test: Antidiabetic activity in C57BLKS/J-db/db mouse assessed as reduction of fasting blood glucose level at 50 mg/kg/day, po for 4 weeks; format: functional; set-up: scale not given: the % may be the effect or the level left
Rattus norvegicus = organism: Rattus norvegicus; test: Induction of AMPK phosphorylation in 2 hrs serum starved rat differentiated L6 myotubes after 1 hr
Outline: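 Fully differentiated L6 myotubes were serum-starved 2 h, then treated 1 h across a dose series. Phospho-AMPK (Thr172) and phospho-ACC (Ser79) were detected by Western blot. Three independent experiments.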

L6 [12] = test: Increase in glucose uptake in rat differentiated L6 myotubes after 15 mins; format: functional; outline: as §3
[13] = Aqueous solubility of compound in distilled water; format: physicochemical
Outline: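 Excess solid was suspended in distilled water and stirred 24 h at 25 ± 0.5 °C. The suspension was filtered, and dissolved concentration was measured by HPLC.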

L6 [14] = test: Increase in intracellular AMP:ATP ratio in rat differentiated L6 myotubes after 1 hr; format: functional, cell-based
Outline: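 Differentiated L6 myotubes were serum-starved 2 h and incubated 1 h with increasing concentrations. Intracellular AMP, ADP and ATP were measured and the AMP:ATP ratio calculated, with berberine 5 µM as positive control. Three independent experiments ± SE.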

Mus musculus [15] = test: Toxicity in C57BLKS/J-db/db mouse assessed as change in fat to body weight ratio at 50 mg/kg/day, po for 6 weeks; format: organism-based; set-up: route oral; conditions: in vivo, 1008 h; outline: as §4
Mus musculus [16] = test: Antidiabetic activity in high fat diet-fed C57BL/6J mouse assessed as increase in glucose tolerance at 15 mg/kg/day, po for 4 weeks measured after 30 mins by intraperitoneal glucose tolerance test; format: functional, organism-based
Outline: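 High-fat-diet (60 kcal%, 8 weeks) male C57BL/6J mice were randomized by body weight and fed glucose, then dosed orally once daily in cellulose/lactose vehicle. ipGTT was done at 4 weeks: D-glucose 2 g/kg ip, glucometer readings at 0, 15, 30, 60, 90 and 120 min. n = 5–8.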

Mus musculus [17] = test: Toxicity in high fat diet-fed C57BL/6J mouse assessed as change in body weight at 15 mg/kg/day, po for 6 weeks; format: organism-based; set-up: route oral; conditions: in vivo, 1008 h
Outline: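 Male C57BL/6J mice (purchased at 6 weeks of age) fed 60 kcal% fat diet for 8 weeks, then randomized by body weight and fed glucose. Dosed orally once daily for 6 weeks in vehicle of 0.5% microcrystalline cellulose plus 1.6% lactose. Groups: high-fat vehicle, metformin 250 mg/kg positive control, chow-fed vehicle. Body weight and food intake recorded daily.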

Mus musculus [18] = test: Antidiabetic activity in C57BLKS/J-db/db mouse assessed as decrease in area under curve at 50 mg/kg/day, po for 4 weeks by insulin tolerance test; format: functional; set-up: scale not given: the % may be the effect or the level left
Mus musculus [19] = test: Antiobese activity in high fat diet-fed C57BL/6J mouse assessed as decrease in subcutaneous fat at 15 mg/kg/day, po for 6 weeks; format: functional; set-up: scale not given: the % may be the effect or the level left; outline: as §2
Mus musculus [20] = test: Antiobese activity in high fat diet-fed C57BL/6J mouse assessed as decrease in liver triglyceride level at 15 mg/kg/day, po for 6 weeks; format: functional; set-up: scale not given: the % may be the effect or the level left; outline: as §2

Cmax [2]: 17.8 ng/mL | Activity (L6 [4]): Active | half-life [6]: 2.9 h | bioavailability [9]: 10% | Activity (Rattus norvegicus): Dose-dependent effect | solubility [13]: 81 mg/mL
Compound: COc1ccc2c(c1OC)C(C)(C)[N+]1=C(C2)c2cc3c(cc2CC1)OCO3.[Cl-] [8,8-dimethyldihydroberberine]
Activity (Mus musculus [1]): 38% | Activity (Mus musculus [3]): 26% | Activity (L6 [5]): 67% | Activity (Mus musculus [7]): Active | Activity (L6 [8]): 37% | Activity (Mus musculus [10]): Non-toxic | Activity (Mus musculus [11]): 24% | Activity (L6 [12]): 28% | Activity (L6 [14]): Dose-dependent effect | Activity (Mus musculus [15]): Non-toxic | Activity (Mus musculus [16]): Active | Activity (Mus musculus [17]): Non-toxic | Activity (Mus musculus [18]): 28% | Activity (Mus musculus [19]): 36% | Activity (Mus musculus [20]): 36%

— ChEMBL document CHEMBL1821702, “8,8-Dimethyldihydroberberine with improved bioavailability and oral efficacy on obese and diabetic mouse models” (Bioorg Med Chem, 2010)
